Bioassay records as filed in PubChem BioAssay.
Ecoli tolC: E. coli tolC mutant growth inhibition | E. coli BW25113 tolC mutant growth, OD615 | growth inhibition, % at 10 µM (by protocol) | 65,000 compounds, 2.2% hits | AID 573;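 active = growth inhibition at or above a cutoff equal to the mean over every tested compound plus 3 SD, cut at about 60% in these data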;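 also: growth measured after 20 h incubation at 37 °C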
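Test system: tolC-deleted E. coli BW25113; medium: LB with kanamycin 50 µg/mL; compound: single-point testing at 10 µM; incubation: 20 h compound exposure of bacteria at 37 °C; signal: OD at 615 nm; evaluation: growth inhibition in percent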
PostGolgi yeast: growth inhibition of a yeast mutant, post-Golgi transport screen; post-Golgi transport phenotypic cell assay; inhibition, % at 10 µM; 98,000 compounds, 0.9% hits; AID 739;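 also: yeast cells grown in 1536-well plates; yeast grown about 18 h at 30C before absorbance read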
Cav32 inh: human Cav3.2 channel inhibition, primary screen; O95180; Cav3.2-expressing cells, Fluo-4 calcium fluorescence FDSS; hits give low values; B-score at 10 µM; 100,000 compounds, 4% hits;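 active = single-dose well whose peak fluorescence ratio is a statistical outlier from its plate by either plate-standardised score or position-corrected B-score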
E coli WT exp: blocks growth of wild type E. coli BW25113. AID 710. 98,000 compounds, 0.15% hits. growth inhibition, % at 100 µM. OD600 absorbance;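 active = growth inhibition above about 50% at one test dose, limit read from the data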;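 also: growth measured after 20 h incubation at 37 °C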
PostGolgi ctrl: growth of the yeast control strain, post-Golgi counter-screen | inhibition, % at 10 µM | efflux-deficient yeast background strain, growth absorbance A615, 16 h | 98,000 compounds, 5% hits
Pyk2 oligo antag: Pyk2 (human) oligomerization antagonism; Q14289; Q293 cells, Pyk2 FERM NanoBiT luminescence; hits give low values; AID 1347419; 99,000 compounds, 0.83% hits; z-score (the deposit names both 25 µM and 10 µM);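 active = Z-score of -3 or lower, scaled per plate to the spread of control and sample wells; inactive = z-score above -3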;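 also: negative z-score means lost luminescence so less FERM oligomerization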
Active calls of the source: *; / = no result shown. This is a sample that favours compounds with a hit; in the whole collection about 8.7% have one here. Rule as the data show it, unless noted: active = inhibition above about 30%; inactive = the rest.

SMILES | Ecoli tolC | PostGolgi yeast | Cav32 inh | E coli WT exp | PostGolgi ctrl | Pyk2 oligo antag
COc1ccccc1N1CCN(C(=O)Cn2c(=O)[nH]c3ccsc3c2=O)CC1 | / | -9 | 1.2 | -8 | 1 | -0.16
COc1cc(OC)cc(C(=O)Nc2cc(NC(=O)c3ccco3)ccc2OC)c1 | 6 | 12 | -0.092 | 1 | 14 | -0.81
O=C(CSc1nnc(-c2cccs2)n1-c1ccccc1)N1CCc2ccccc21 | 5 | / | / | / | / | /
N#Cc1ccc(CSc2nnc(COc3ccccc3)n2-c2ccccc2)cc1 | / | -4 | -0.76 | -16 | 21 | 0.34
O=C(Nc1nnc(C2CC2)s1)c1cc(S(=O)(=O)N2CCN(c3ccccc3)CC2)ccc1Cl | / | 12 | -0.22 | 0 | 33* | -1
CN(C)C(=O)c1ccccc1Sc1cc(Cl)ccc1Cl | / | 5 | / | 6 | 35* | -1.8
Cn1nc(-c2ccc(Cl)cc2)c2cc(C(=O)N3CCN(c4ccccc4)CC3)sc21 | 23 | -4 | -0.97 | -8 | 7 | /
CCCOC(=O)C(C)n1cnc2sc(C)c(C)c2c1=O (stereo not drawn) | / | 27 | -0.87 | 1 | 2 | 0.73
Cc1c(C(=O)N2CCN(c3ccc(F)cc3)CC2)sc2nc(-c3ccccc3)cn12 | -8 | -5 | / | 2 | -4 | 1.2
COc1cc(C2CC(=O)c3cnc(NC(=O)COc4ccccc4)nc3C2)cc(OC)c1OC (stereo not drawn) | -3 | 13 | 0.24 | -6 | 4 | -3.1*
Cc1cc2cc(CN(C(=O)C3CC3)C3CCCC3)c3nnnn3c2cc1C | 21 | -7 | -4.9* | -5 | 14 | -1.4
Cc1ccc(-n2cc3c(-c4cccc(Br)c4)nnc(C)c3n2)cc1 | / | 99* | -0.4 | -10 | 41* | -1
Cc1[nH]nc(N=CC2=C(O)CC(C)(C)CC2=O)c1-c1ccc(Cl)cc1 | 15 | 79* | -0.45 | 12 | 23 | -2
Cc1ccc(S(=O)(=O)N=C2SCCCS2)cc1 | -12 | -2 | 0.031 | 2 | -6 | -0.01
CN(c1nc(-c2ccccc2)cs1)C1CCS(=O)(=O)C1 (stereo not drawn) | 11 | -2 | 0.11 | 5 | 7 | 0.07
CCOC(=O)/C(C#N)=C1/C=Nc2ccccc2N1 | 2 | -3 | 0.45 | 3 | 41* | -1.4
CC(SCc1ccccc1)C(=O)N/N=C/c1ccc2c(c1)OCO2 (stereo not drawn) | / | -3 | -6.1* | 4 | -14 | 0.74
CCCCn1c(-c2ccccc2)cnc1SCC(=O)NCCc1ccc(OC)c(OC)c1 | / | 18 | -4.5* | -16 | 12 | -0.18
COc1cc(NC(=O)c2ccccc2)c(OC)cc1Cl | / | / | -0.76 | / | / | -1.8
O=C(NCc1ccccc1)c1cc2nc(C3CC3)cc(C(F)(F)F)n2n1 | / | -13 | -0.011 | -12 | 10 | 0.57
O=C(CSc1ccsc1[N+](=O)[O-])N1CCN(c2ccc(Cl)cc2)CC1 | / | / | / | / | / | 0.3
COCCN(C(=O)c1csnn1)C(C(=O)NC(C)(C)C)c1cccc(OC)c1 (stereo not drawn) | -31 | -2 | 0.0029 | -6 | -10 | -0.98
Cc1cccc2cc(CN(Cc3nnnn3C3CCCCC3)C3CCCC3)c3nnnn3c12 | / | 97* | -0.71 | -10 | 86* | 0.07
CN1CCN(c2ccc(S(=O)(=O)N3CCCCC3)cn2)CC1 | / | 0 | 0.62 | -1 | 6 | -3.9*
Cc1cc(C)nc(N(C#N)Cc2ccccc2)n1 | 16 | -2 | 0.46 | 2 | 10 | -0.77
SMILES | Ecoli tolC | PostGolgi yeast | Cav32 inh | E coli WT exp | PostGolgi ctrl | Pyk2 oligo antag
COC(=O)c1ccccc1OCCCOc1ccc(C=O)cc1OC | / | -3 | -0.024 | 3 | 2 | 1.4
CNC(=S)N1N=C(c2ccc(C)cc2)CC1c1ccc(OC)cc1 (stereo not drawn) | / | -6 | -4.1* | -16 | 47* | -1.4
COc1ccc(N(Cc2ccco2)C(=O)c2ccccc2F)cc1OC | 19 | 1 | -2.8 | 10 | 17 | 0.01
CCn1c(SCC(=O)Nc2ccc3c(c2)OCO3)nc2c(c1=O)SC(C)C2 (stereo not drawn) | 6 | 6 | 1.6 | -2 | 74* | /
CCOCCCNc1nc2c(c(=O)n(C)c(=O)n2C)n1CCCc1ccccc1 | 1 | -12 | 0.53 | -1 | 33* | 1.6
O=C(CSCc1cnn(-c2ccccc2)c1-n1cccc1)N1CCN(Cc2ccccc2)CC1 | / | 3 | -4.2 | -11 | 29 | -0.3
COc1ccc(S(=O)(=O)N2CCCC2C(=O)Nc2nnc(-c3cccnc3)s2)cc1 (stereo not drawn) | 2 | 1 | -0.034 | 4 | 21 | -0.66
CCOC(=O)N1CCN(S(=O)(=O)c2ccc(C)cc2)C1c1ccccc1 (stereo not drawn) | 23 | -5 | -4.1* | 6 | 11 | -0.8
